STAT1 activator = increases IFN-gamma driven STAT1 reporter signal. NIH 3T3 STAT1-luciferase reporter, luminescence; 100% = IFN-gamma alone, no compound. activation (% of control), % at 5.5 µM. actives 2.6% (n = 200,000). AID 932;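 active = activation above the screen-wide mean activation plus 3 SD, cut at about 130% in these data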
STAT3 activator = increases IL-6 driven STAT3 reporter signal; actives 0.91% (n = 190,000); U3A cells, IL-6 STAT3-luciferase reporter, luminescence; 100% = signal with IL-6 EC80 alone; AID 871; activation (% of control), % at 5.6 µM;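 active = activation above the screen-wide mean of compound activation plus 3 SD, cut at about 130% in these data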
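Test system: Human STAT1-deficient U3A cells with stable STAT3-luciferase reporter | Also added: Interleukin-6, 33 ng/mL | Timing: Compound pre-incubation 1 h before IL-6, then 6 h stimulation at 37 °C | Technique: Luciferase reporter luminescence | Read-out: Percent of IL-6-only median luminescence | Benchmarks: IL-6-only wells as 100% reference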
STAT3 blocker = STAT3 signaling inhibition | AID 862 | inhibition, % at 5.5 µM | U3A cells, IL-6 STAT3-luciferase reporter, luminescence; host cell line lacks STAT1 | actives 0.89% (n = 190,000);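 active = inhibition above the mean inhibition across all screened compounds plus 3 SD, cut at about 44% in these data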
APP 5'UTR act = APP 5'UTR luciferase reporter activation; SH-SY5Y APP 5'UTR luciferase reporter, luminescence; zero percent = DMSO vehicle wells; activation, % at 2 µM; actives 1% (n = 190,000);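 active = activation above a set limit, based on mean plus 3 SD of controls, cut at about 140% in these data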
STAT1 inh = inhibitors of IFN-gamma induced STAT1 signaling | NIH 3T3 STAT1-luciferase reporter, luminescence | inhibition, % at 5.5 µM | actives 0.35% (n = 200,000) | AID 920;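 active = inhibition above a set limit, the mean inhibition across all tested compounds plus 3 SD, cut at about 34% in these data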
NF-kB expr up = raises NF-kB expression in human neuronal cells; fold change at 12.5 µM; actives 1.6% (n = 190,000); NF-kB reporter expression; stronger effect = higher value; in the data active = fold change above about 3.3
Numbers stand for hits; – = inactive; · = not tested or not shown. Sampled rows, rich in hits. Any-hit rate of the full collection: about 5.1%.

SMILES	STAT1 activator	STAT3 activator	STAT3 blocker	APP 5'UTR act	STAT1 inh	NF-kB expr up
Cc1ccc(-n2c(SCC(=O)NCC3CCCO3)nc3n[nH]c(C)c3c2=N)cc1Cl (configuration not stated)	–	–	45	–	–	–
C(=N\Nc1ccc2ccccc2n1)/c1ccc2c(c1)OCCO2	–	–	108.0	–	88.8	–
O=Cc1s/c(=N\S(=O)(=O)c2ccccc2)n(CCCCl)c1Cl	136.3	–	–	–	–	–
Cc1c(C(=O)NCc2ccc3c(c2)OCO3)oc2ccc(S(=O)(=O)N3CCC(C)CC3)cc12	–	–	–	–	–	–
COc1cc(C(=O)/C=C/Nc2ccc(NC(C)=O)cc2)cc(OC)c1OC	–	–	–	–	–	–
O=C(Nc1ccc2c(c1)OCO2)c1noc2c1CCCCC2	142	–	–	178	–	7.7
CC(=O)c1ccc(N2CCN(C(=S)NCCCN(C)C)CC2)cc1	–	–	–	–	–	–
CCOC(=O)CCCCC(=O)c1[nH]c(=O)[nH]c1CSc1nnc2c3ccccc3n(C(C)C)c2n1	–	–	–	–	–	–
c1ccc(SCc2nc(-c3ccncc3)no2)cc1	129	–	–	–	–	–
O=C(Nc1ccc2c(c1)CCC2)c1ccc(Cl)nc1	163	137	–	–	–	4
O=[N+]([O-])c1ccc(/C=C/c2ccc3cccc([N+](=O)[O-])c3n2)cc1	–	–	–	–	–	–
CN=C1NN=C(c2cc(C)n(-c3c(C)n(C)n(-c4ccccc4)c3=O)c2C)CS1	–	–	–	–	–	–
Cc1cc(-n2c(C)cc(C(=O)CN3C(=O)NC4(CCCCC4C)C3=O)c2C)no1 (configuration not stated)	–	–	–	–	–	–
Cc1ccc(C(=O)N/N=C2/NC(=O)CC(C(=O)Nc3ccccc3)S2)cc1 (configuration not stated)	–	–	–	–	–	–
O=c1sc(N2CCN(c3ccccc3F)CC2)nc2ccsc12	139	–	–	–	–	3.6
O=C(CNC(=O)c1ccc([N+](=O)[O-])cc1)c1ccccc1	134	–	–	–	–	–
CC(C)n1nnnc1SCC(=O)c1ccc2c(c1)OCCO2	–	–	–	156	–	–
CC(=O)c1sc(NC(=O)C2(F)C(F)(F)C(F)(F)C(F)(F)C(F)(F)C2(F)F)nc1C	–	–	58.4	–	37.4	–
O=C1CCN(Cc2nc(-c3ccc(Cl)cc3)no2)CCN1	–	–	–	–	–	–
CCOC(=O)c1oc2ccc(/C=N/O)c(Cl)c2c1C	132	–	–	–	–	–
CCCCSc1ncc(C(=O)OCC)c(N)n1	139	–	–	164	–	6.8
Cc1cccc(-n2c(C)cc(/C=N/O)c2C)c1	–	–	–	–	–	–
O=C(CC1Nc2ccccc2NC1=O)Nc1ccc2c(c1)OCO2 (configuration not stated)	–	–	–	–	–	–
COc1ccc2c(c1)-c1nc(NC(=O)c3ccco3)sc1CC2	–	–	–	–	–	–
Cc1cnc(C(=O)Nc2nnc(C(C)C)s2)cn1	130.8	–	–	–	–	–
SMILES	STAT1 activator	STAT3 activator	STAT3 blocker	APP 5'UTR act	STAT1 inh	NF-kB expr up
CCN(CC)C(=O)CCc1nnc(Cc2cccc(C(F)(F)F)c2)o1	146	–	–	–	–	3.3
CN(C)n1cnc2ccsc2c1=O	–	–	–	–	–	–
O=C(Nc1ccc2c(c1)OCO2)c1cc(C2CC2)on1	146	–	–	–	–	3.9
C=CCn1c(SCC(=O)Nc2ccc3c(c2)OCO3)nnc1-c1ccccc1	–	–	–	–	–	–
O=C(N/N=C/c1ccc[nH]1)c1cc(-c2ccc(Cl)cc2)nc2ccccc12	–	–	–	–	–	·
CS(=O)(=O)c1ccc(C(=O)OCC(=O)NC(=O)C2CCCCC2)cc1[N+](=O)[O-]	–	–	–	–	–	–
C=CCN(c1ccccc1C(=O)O)S(=O)(=O)c1ccc(C)cc1	–	–	–	–	–	–
CCc1ccc(NC(=O)c2noc3c2CCc2ccccc2-3)cc1	–	–	–	–	–	–
CC1(C)CC(=O)c2c(O)cc(OCc3ccc(Br)cc3)cc2O1	146	–	–	139	–	–
CCCCOc1ccc(/C=C/C2=CC(C)(C)NC(=S)N2)cc1OCC	–	–	–	–	–	–
COc1ccc(NC(=O)Nc2nc3c(s2)CCCC3)cc1	148	–	–	150	–	4.9
O=C(N=Nc1c(O)[nH]c2ccccc12)c1cccs1	141	–	–	154	–	5.6
COc1ccc(-c2nc(-c3ccccc3OC)no2)cc1OC	132	–	–	–	–	–
O=C(N/N=C1\CCCc2ccccc21)c1ccc([N+](=O)[O-])cc1	–	–	–	–	–	–
Nc1nc(CCOc2ccc(F)cc2)cs1	141.4	–	–	–	–	–
CC1C=CCC2C(=O)N(c3cc(Cl)ccc3O)C(=O)C12 (configuration not stated)	–	–	–	–	–	–
O=C(/C(=C/c1ccc(Cl)cc1)c1nc2ccccc2[nH]1)c1ccccc1	–	–	–	–	–	8
Cc1cc(C(=O)CN2C(=O)C3CC=CCC3C2=O)c(C)n1-c1ccccc1 (configuration not stated)	138.5	–	–	183.9	–	–
Cc1ccc(-c2nn(-c3ccccc3)cc2C(=O)Nc2ccc(C(=O)O)cc2)cc1	130.5	–	–	–	–	–
Cc1[nH]c2ccccc2c1C(=O)COC(=O)c1ccc2c(=O)n3c(nc2c1)CCC3	–	–	–	–	–	·
O=C(c1cc2nc(-c3ccc(F)cc3)cc(C(F)(F)F)n2n1)N1CCCCC1c1cccnc1 (configuration not stated)	–	–	56.9	–	35.1	–
Cc1cccc(OCc2nc(-c3nonc3N)no2)c1C	139.3	–	–	–	–	–
O=C(COC(=O)CNC(=O)c1ccccc1)Nc1nc(-c2ccccc2)cs1	–	–	–	–	–	–
CCOC(=O)c1cnc(SCc2nc(N)nc(Nc3ccccc3)n2)nc1N	–	–	–	–	–	–
O=C(Nc1nc2ccc(C(=O)N3CCCCC3)cc2s1)C1CCCCC1	–	–	–	–	–	–
SMILES	STAT1 activator	STAT3 activator	STAT3 blocker	APP 5'UTR act	STAT1 inh	NF-kB expr up
Cc1ccc(NC(=O)c2ccc(OC(=O)c3ccco3)cc2)cc1	134	–	–	–	–	–
CSc1ccc(/C=C/C(=O)NC(=O)c2ccccc2O)cc1	–	–	–	–	–	3.69
CS(=O)(=O)c1nc(-c2cccs2)cc(C(F)(F)F)n1	–	–	–	–	50	–
O=C(Nc1ccccc1)N1CCC(c2ccccc2)C1 (configuration not stated)	138	–	–	–	–	–
O=C(Nc1ccccc1)c1sc(Cl)nc1-c1ccccc1	–	–	–	–	–	–
C[C@H]1COC2=C1C(=O)C(=O)c1c2ccc2c1CCCC2(C)C	128.7	·	·	–	–	–
COc1ccccc1C(=O)Nc1ccc2c(c1)OCCO2	140	–	–	137	–	3.5
COc1ccccc1-c1cc(C(F)(F)F)nc(S(=O)(=O)CCCC(=O)Nc2cc(C)on2)n1	–	–	–	–	35	–
Clc1ccc(OCc2nc3ccccc3[nH]2)cc1	144	–	–	184	–	·
C(=C\c1ccco1)/c1nc2ccccc2[nH]1	–	–	–	136	–	5
